Columns and labels:
[1] = tested on: CO/N=C(\C(=O)N[C@@H]1C(=O)N2C(C(=O)O)=C(COC(N)=O)CS[C@H]12)c1ccco1; test: (§1) Hydrolytic activity of Escherichia coli DH10B beta-lactamase VIM-2 by microacidimetric method; settings: Escherichia coli str. K-12 substr. DH10B
[2] = tested on: CC1(C)S[C@@H]2[C@H](NC(=O)Cc3ccccc3)C(=O)N2[C@H]1C(=O)O; test: as §1; settings: Escherichia coli str. K-12 substr. DH10B
[3] = tested on: CC1(C)S[C@@H]2[C@H](NC(=O)[C@H](N)c3ccc(O)cc3)C(=O)N2[C@H]1C(=O)O; test: as §1; settings: Escherichia coli str. K-12 substr. DH10B
[4] = tested on: CC(C)(O/N=C(\C(=O)N[C@@H]1C(=O)N2C(C(=O)[O-])=C(C[n+]3ccccc3)CS[C@H]12)c1csc(N)n1)C(=O)O; test: as §1; settings: Escherichia coli str. K-12 substr. DH10B
[5] = tested on: C[C@@H](O)[C@H]1C(=O)N2C(C(=O)O)=C(S[C@@H]3CN[C@H](C(=O)N(C)C)C3)[C@H](C)[C@H]12; test: as §1; settings: Escherichia coli str. K-12 substr. DH10B
[6] = tested on: CCN1CCN(C(=O)N[C@@H](C(=O)N[C@@H]2C(=O)N3[C@@H]2SC(C)(C)[C@@H]3C(=O)O)c2ccccc2)C(=O)C1=O; test: as §1; settings: Escherichia coli str. K-12 substr. DH10B
[7] = tested on: CO[C@@]1(NC(=O)Cc2cccs2)C(=O)N2C(C(=O)O)=C(COC(N)=O)CS[C@@H]21; test: as §1; settings: Escherichia coli str. K-12 substr. DH10B
[8] = tested on: CO/N=C(\C(=O)N[C@@H]1C(=O)N2C(C(=O)[O-])=C(C[N+]3(C)CCCC3)CS[C@H]12)c1csc(N)n1; test: as §1; settings: Escherichia coli str. K-12 substr. DH10B
[9] = tested on: CC1(C)S[C@@H]2[C@H](NC(=O)[C@H](C(=O)O)c3ccsc3)C(=O)N2[C@H]1C(=O)O; test: as §1; settings: Escherichia coli str. K-12 substr. DH10B
[10] = tested on: CO/N=C(\C(=O)N[C@@H]1C(=O)N2C(C(=O)O)=C(COC(C)=O)CS[C@H]12)c1csc(N)n1; test: as §1; settings: Escherichia coli str. K-12 substr. DH10B
[11] = tested on: C[C@@H](O)[C@H]1C(=O)N2C(C(=O)O)=C(S[C@@H]3CN[C@H](C(=O)Nc4cccc(C(=O)O)c4)C3)[C@H](C)[C@H]12; test: as §1; settings: Escherichia coli str. K-12 substr. DH10B
[12] = tested on: C[C@@H](O)[C@H]1C(=O)N2C(C(=O)O)=C(SCCNC=N)C[C@H]12; test: as §1; settings: Escherichia coli str. K-12 substr. DH10B
[13] = tested on: CC(=O)OCC1=C(C(=O)O)N2C(=O)[C@@H](NC(=O)Cc3cccs3)[C@H]2SC1; test: as §1; settings: Escherichia coli str. K-12 substr. DH10B
[14] = tested on: C[C@H]1[C@H](NC(=O)/C(=N\OC(C)(C)C(=O)O)c2csc(N)n2)C(=O)N1S(=O)(=O)O; test: as §1; settings: Escherichia coli str. K-12 substr. DH10B
[15] = tested on: CO/N=C(\C(=O)N[C@@H]1C(=O)N2C(C(=O)O)=C(COC(N)=O)CS[C@H]12)c1ccco1; test: (§2) Ratio of Kcat to Km for Escherichia coli DH10B beta-lactamase VIM-2 by microacidimetric method; settings: Escherichia coli str. K-12 substr. DH10B
[16] = tested on: CC1(C)S[C@@H]2[C@H](NC(=O)Cc3ccccc3)C(=O)N2[C@H]1C(=O)O; test: as §2; settings: Escherichia coli str. K-12 substr. DH10B
[17] = tested on: CC1(C)S[C@@H]2[C@H](NC(=O)[C@H](N)c3ccc(O)cc3)C(=O)N2[C@H]1C(=O)O; test: as §2; settings: Escherichia coli str. K-12 substr. DH10B
[18] = tested on: CC(C)(O/N=C(\C(=O)N[C@@H]1C(=O)N2C(C(=O)[O-])=C(C[n+]3ccccc3)CS[C@H]12)c1csc(N)n1)C(=O)O; test: as §2; settings: Escherichia coli str. K-12 substr. DH10B
[19] = tested on: C[C@@H](O)[C@H]1C(=O)N2C(C(=O)O)=C(S[C@@H]3CN[C@H](C(=O)N(C)C)C3)[C@H](C)[C@H]12; test: as §2; settings: Escherichia coli str. K-12 substr. DH10B
[20] = tested on: CCN1CCN(C(=O)N[C@@H](C(=O)N[C@@H]2C(=O)N3[C@@H]2SC(C)(C)[C@@H]3C(=O)O)c2ccccc2)C(=O)C1=O; test: as §2; settings: Escherichia coli str. K-12 substr. DH10B
[21] = tested on: CO[C@@]1(NC(=O)Cc2cccs2)C(=O)N2C(C(=O)O)=C(COC(N)=O)CS[C@@H]21; test: as §2; settings: Escherichia coli str. K-12 substr. DH10B
[22] = tested on: CO/N=C(\C(=O)N[C@@H]1C(=O)N2C(C(=O)[O-])=C(C[N+]3(C)CCCC3)CS[C@H]12)c1csc(N)n1; test: as §2; settings: Escherichia coli str. K-12 substr. DH10B
[23] = tested on: CC1(C)S[C@@H]2[C@H](NC(=O)[C@H](C(=O)O)c3ccsc3)C(=O)N2[C@H]1C(=O)O; test: as §2; settings: Escherichia coli str. K-12 substr. DH10B
[24] = tested on: CO/N=C(\C(=O)N[C@@H]1C(=O)N2C(C(=O)O)=C(COC(C)=O)CS[C@H]12)c1csc(N)n1; test: as §2; settings: Escherichia coli str. K-12 substr. DH10B
[25] = tested on: C[C@@H](O)[C@H]1C(=O)N2C(C(=O)O)=C(S[C@@H]3CN[C@H](C(=O)Nc4cccc(C(=O)O)c4)C3)[C@H](C)[C@H]12; test: as §2; settings: Escherichia coli str. K-12 substr. DH10B
[26] = tested on: C[C@@H](O)[C@H]1C(=O)N2C(C(=O)O)=C(SCCNC=N)C[C@H]12; test: as §2; settings: Escherichia coli str. K-12 substr. DH10B
[27] = tested on: CC(=O)OCC1=C(C(=O)O)N2C(=O)[C@@H](NC(=O)Cc3cccs3)[C@H]2SC1; test: as §2; settings: Escherichia coli str. K-12 substr. DH10B
[28] = tested on: Escherichia coli BL21(DE3); test: Ratio of Kcat to Km for Escherichia coli BL21 DE3 beta-lactamase VIM-19 by microacidimetric method
How it was run: (§3)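 Enzyme overexpressed from modified pET9a in E. coli BL21(DE3), released by sonication, and purified on Q Sepharose (20 mM Tris-HCl pH 7.4, 0–500 mM NaCl gradient) then Superose 12. Protein measured by Bio-Rad assay against a BSA standard.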

[29] = tested on: Escherichia coli BL21(DE3); test: Hydrolytic activity of Escherichia coli BL21 DE3 beta-lactamase VIM-19 by microacidimetric method; how it was run: as §3
[30] = tested on: CO/N=C(\C(=O)N[C@@H]1C(=O)N2C(C(=O)O)=C(COC(N)=O)CS[C@H]12)c1ccco1; test: (§4) Ratio of Kcat to Km for beta-lactamase VIM-1 in Escherichia coli DH5alpha expressing pBCLL/39H by microacidimetric method
[31] = tested on: CC1(C)S[C@@H]2[C@H](NC(=O)Cc3ccccc3)C(=O)N2[C@H]1C(=O)O; test: as §4
[32] = tested on: CC(C)(O/N=C(\C(=O)N[C@@H]1C(=O)N2C(C(=O)[O-])=C(C[n+]3ccccc3)CS[C@H]12)c1csc(N)n1)C(=O)O; test: as §4
[33] = tested on: C[C@@H](O)[C@H]1C(=O)N2C(C(=O)O)=C(S[C@@H]3CN[C@H](C(=O)N(C)C)C3)[C@H](C)[C@H]12; test: as §4
[34] = tested on: CCN1CCN(C(=O)N[C@@H](C(=O)N[C@@H]2C(=O)N3[C@@H]2SC(C)(C)[C@@H]3C(=O)O)c2ccccc2)C(=O)C1=O; test: as §4
[35] = tested on: CO[C@@]1(NC(=O)Cc2cccs2)C(=O)N2C(C(=O)O)=C(COC(N)=O)CS[C@@H]21; test: as §4
[36] = tested on: CO/N=C(\C(=O)N[C@@H]1C(=O)N2C(C(=O)O)=C(COC(C)=O)CS[C@H]12)c1csc(N)n1; test: as §4
[37] = tested on: CC(=O)OCC1=C(C(=O)O)N2C(=O)[C@@H](NC(=O)Cc3cccs3)[C@H]2SC1; test: as §4
[38] = tested on: CO/N=C(\C(=O)N[C@@H]1C(=O)N2C(C(=O)O)=C(COC(N)=O)CS[C@H]12)c1ccco1; test: (§5) Hydrolytic activity of beta-lactamase VIM-1 in Escherichia coli DH5alpha expressing pBCLL/39H by microacidimetric method
[39] = tested on: CC1(C)S[C@@H]2[C@H](NC(=O)Cc3ccccc3)C(=O)N2[C@H]1C(=O)O; test: as §5
[40] = tested on: CCN1CCN(C(=O)N[C@@H](C(=O)N[C@@H]2C(=O)N3[C@@H]2SC(C)(C)[C@@H]3C(=O)O)c2ccccc2)C(=O)C1=O; test: as §5
[41] = tested on: CO[C@@]1(NC(=O)Cc2cccs2)C(=O)N2C(C(=O)O)=C(COC(N)=O)CS[C@@H]21; test: as §5
[42] = tested on: CO/N=C(\C(=O)N[C@@H]1C(=O)N2C(C(=O)O)=C(COC(C)=O)CS[C@H]12)c1csc(N)n1; test: as §5
[43] = tested on: CC(=O)OCC1=C(C(=O)O)N2C(=O)[C@@H](NC(=O)Cc3cccs3)[C@H]2SC1; test: as §5

Metallo-beta-lactamase (Escherichia coli) (from UniProt Q5U7L7)
kcat [1]: 12.1 s⁻¹
kcat [2]: 55.8 s⁻¹
kcat [3]: 29.7 s⁻¹
kcat [4]: 88.7 s⁻¹
kcat [5]: 1.4 s⁻¹
kcat [6]: 32.7 s⁻¹
kcat [7]: 2.8 s⁻¹
kcat [8]: 4.7 s⁻¹
kcat [9]: 31.7 s⁻¹
kcat [10]: 27.5 s⁻¹
kcat [11]: 0.2 s⁻¹
kcat [12]: 9.9 s⁻¹
kcat [13]: 56.2 s⁻¹
kcat [14]: < 0.5 s⁻¹
kcat/Km [15]: 550000 M⁻¹ s⁻¹
kcat/Km [16]: 1.14e+06 M⁻¹ s⁻¹
kcat/Km [17]: 550000 M⁻¹ s⁻¹
kcat/Km [18]: 900000 M⁻¹ s⁻¹
kcat/Km [19]: 280000 M⁻¹ s⁻¹
kcat/Km [20]: 450000 M⁻¹ s⁻¹
kcat/Km [21]: 120000 M⁻¹ s⁻¹
kcat/Km [22]: 30000 M⁻¹ s⁻¹
kcat/Km [23]: 690000 M⁻¹ s⁻¹
kcat/Km [24]: 860000 M⁻¹ s⁻¹
kcat/Km [25]: 22000 M⁻¹ s⁻¹
kcat/Km [26]: 990000 M⁻¹ s⁻¹
kcat/Km [27]: 1.28e+06 M⁻¹ s⁻¹

C[C@@H](O)[C@H]1C(=O)N2C(C(=O)O)=C(S[C@@H]3CN[C@H](C(=O)N(C)C)C3)[C@H](C)[C@H]12
kcat/Km [28]: 140000 M⁻¹ s⁻¹
kcat [29]: 1.3 s⁻¹

CC1(C)S[C@@H]2[C@H](NC(=O)[C@H](N)c3ccc(O)cc3)C(=O)N2[C@H]1C(=O)O
kcat/Km [28]: 3.3e+06 M⁻¹ s⁻¹
kcat [29]: 112 s⁻¹

CC1(C)S[C@@H]2[C@H](NC(=O)Cc3ccccc3)C(=O)N2[C@H]1C(=O)O
kcat/Km [28]: 3.6e+06 M⁻¹ s⁻¹
kcat [29]: 206 s⁻¹

CO[C@@]1(NC(=O)Cc2cccs2)C(=O)N2C(C(=O)O)=C(COC(N)=O)CS[C@@H]21
kcat/Km [28]: 80000 M⁻¹ s⁻¹
kcat [29]: 4 s⁻¹

CC(C)(O/N=C(\C(=O)N[C@@H]1C(=O)N2C(C(=O)[O-])=C(C[n+]3ccccc3)CS[C@H]12)c1csc(N)n1)C(=O)O
kcat/Km [28]: 70000 M⁻¹ s⁻¹
kcat [29]: 6.3 s⁻¹

CCN1CCN(C(=O)N[C@@H](C(=O)N[C@@H]2C(=O)N3[C@@H]2SC(C)(C)[C@@H]3C(=O)O)c2ccccc2)C(=O)C1=O
kcat/Km [28]: 4.3e+06 M⁻¹ s⁻¹
kcat [29]: 160 s⁻¹

C[C@H]1[C@H](NC(=O)/C(=N\OC(C)(C)C(=O)O)c2csc(N)n2)C(=O)N1S(=O)(=O)O
kcat [29]: < 0.1 s⁻¹

CO/N=C(\C(=O)N[C@@H]1C(=O)N2C(C(=O)[O-])=C(C[N+]3(C)CCCC3)CS[C@H]12)c1csc(N)n1
kcat/Km [28]: 230000 M⁻¹ s⁻¹
kcat [29]: 12.5 s⁻¹

CO/N=C(\C(=O)N[C@@H]1C(=O)N2C(C(=O)O)=C(COC(N)=O)CS[C@H]12)c1ccco1
kcat/Km [28]: 400000 M⁻¹ s⁻¹
kcat [29]: 5.3 s⁻¹

C[C@@H](O)[C@H]1C(=O)N2C(C(=O)O)=C(SCCNC=N)C[C@H]12
kcat/Km [28]: 370000 M⁻¹ s⁻¹
kcat [29]: 8.2 s⁻¹

CO/N=C(\C(=O)N[C@@H]1C(=O)N2C(C(=O)O)=C(COC(C)=O)CS[C@H]12)c1csc(N)n1
kcat/Km [28]: 950000 M⁻¹ s⁻¹
kcat [29]: 34.3 s⁻¹

C[C@@H](O)[C@H]1C(=O)N2C(C(=O)O)=C(S[C@@H]3CN[C@H](C(=O)Nc4cccc(C(=O)O)c4)C3)[C@H](C)[C@H]12
kcat/Km [28]: 30000 M⁻¹ s⁻¹
kcat [29]: 0.6 s⁻¹

BlaVIM-1 (Escherichia coli) (from UniProt Q8GDC1)
kcat/Km [30]: 7.7e+06 M⁻¹ s⁻¹
kcat/Km [31]: 34000 M⁻¹ s⁻¹
kcat/Km [32]: 76000 M⁻¹ s⁻¹
kcat/Km [33]: 270000 M⁻¹ s⁻¹
kcat/Km [34]: 530000 M⁻¹ s⁻¹
kcat/Km [35]: 200000 M⁻¹ s⁻¹
kcat/Km [36]: 680000 M⁻¹ s⁻¹
kcat/Km [37]: 5.3e+06 M⁻¹ s⁻¹
kcat [38]: 324 s⁻¹
kcat [39]: 29 s⁻¹
kcat [40]: 1860 s⁻¹
kcat [41]: 26 s⁻¹
kcat [42]: 169 s⁻¹
kcat [43]: 281 s⁻¹

CC1(C)S[C@@H]2[C@H](NC(=O)[C@H](C(=O)O)c3ccsc3)C(=O)N2[C@H]1C(=O)O
kcat/Km [28]: 700000 M⁻¹ s⁻¹
kcat [29]: 45.8 s⁻¹

CC(=O)OCC1=C(C(=O)O)N2C(=O)[C@@H](NC(=O)Cc3cccs3)[C@H]2SC1
kcat/Km [28]: 1.4e+06 M⁻¹ s⁻¹
kcat [29]: 21.2 s⁻¹

— ChEMBL document CHEMBL1212777, “Novel VIM metallo-beta-lactamase variant from clinical isolates of Enterobacteriaceae from Algeria” (2010)
